pIC50: −log10 of the molar value.

The pIC50 is the IC50 on a negative log10 scale, so that one unit is a factor of ten.

In test [1] the test system is HUVEC. Description: Inhibition of […]-induced proliferation in HUVEC cells assessed as BrdU incorporation by ELISA. The format is functional, cell-based. Conditions: Homo sapiens. The gist of the method:
(§1)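 HUVEC were seeded in 5% FBS medium on type 1 collagen-coated plates and incubated overnight at 37 °C, 5% CO₂. The medium was replaced with inhibitor at various concentrations in serum-free medium. Cells were incubated a further 72 h, with BrdU added during the last 18–24 h. Incorporation was read by ELISA.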
In general terms: Incorporation of labelled thymidine or its analogues reports DNA synthesis.

For test [2], the target named is Vascular endothelial growth factor receptor 2 (Homo sapiens, UniProt P35968). Description: Inhibition of VEGFR2.
Sequence of Vascular endothelial growth factor receptor 2 (P35968 whole entry): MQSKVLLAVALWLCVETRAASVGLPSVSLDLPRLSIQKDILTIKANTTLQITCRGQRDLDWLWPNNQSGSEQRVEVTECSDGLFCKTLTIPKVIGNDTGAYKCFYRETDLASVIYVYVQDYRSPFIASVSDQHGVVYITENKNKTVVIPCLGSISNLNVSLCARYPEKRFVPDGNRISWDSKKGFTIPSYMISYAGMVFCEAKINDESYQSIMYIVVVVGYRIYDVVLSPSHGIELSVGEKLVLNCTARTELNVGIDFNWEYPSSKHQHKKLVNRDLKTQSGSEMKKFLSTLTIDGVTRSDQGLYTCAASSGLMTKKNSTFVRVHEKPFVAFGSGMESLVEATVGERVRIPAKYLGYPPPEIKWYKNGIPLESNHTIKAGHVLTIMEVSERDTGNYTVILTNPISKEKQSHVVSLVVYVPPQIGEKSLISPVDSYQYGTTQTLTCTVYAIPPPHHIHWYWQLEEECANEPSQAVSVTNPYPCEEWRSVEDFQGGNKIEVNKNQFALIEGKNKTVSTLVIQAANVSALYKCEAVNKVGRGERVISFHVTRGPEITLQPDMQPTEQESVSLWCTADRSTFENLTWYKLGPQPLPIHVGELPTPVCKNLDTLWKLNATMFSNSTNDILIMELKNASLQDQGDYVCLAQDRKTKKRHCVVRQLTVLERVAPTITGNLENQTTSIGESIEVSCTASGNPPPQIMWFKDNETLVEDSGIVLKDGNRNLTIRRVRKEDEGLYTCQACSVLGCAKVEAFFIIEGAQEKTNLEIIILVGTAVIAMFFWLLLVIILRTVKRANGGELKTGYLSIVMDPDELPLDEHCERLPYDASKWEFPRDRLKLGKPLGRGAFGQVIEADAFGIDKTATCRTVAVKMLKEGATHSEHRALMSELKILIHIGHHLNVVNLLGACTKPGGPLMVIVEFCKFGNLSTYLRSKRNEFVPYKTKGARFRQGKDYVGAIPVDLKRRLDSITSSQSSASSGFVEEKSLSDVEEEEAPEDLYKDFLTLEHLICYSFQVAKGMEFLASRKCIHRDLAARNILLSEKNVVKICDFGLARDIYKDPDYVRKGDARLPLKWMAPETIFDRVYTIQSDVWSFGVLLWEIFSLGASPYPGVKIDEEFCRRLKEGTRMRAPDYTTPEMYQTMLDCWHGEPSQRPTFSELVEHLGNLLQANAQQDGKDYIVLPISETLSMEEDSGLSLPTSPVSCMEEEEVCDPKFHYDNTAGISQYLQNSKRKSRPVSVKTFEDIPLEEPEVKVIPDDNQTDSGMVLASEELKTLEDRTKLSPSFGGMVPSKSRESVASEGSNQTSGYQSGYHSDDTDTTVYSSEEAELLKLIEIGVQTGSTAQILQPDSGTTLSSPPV
For test [3], the system named is HUVEC. In words: Inhibition of VEGF-induced proliferation in HUVEC cells assessed as BrdU incorporation by ELISA. Conditions: Homo sapiens. It is filed as functional, cell-based. Put shortly:
as §1

As to `O=C(Nc1cccc2cccnc12)c1ccccc1`, the pIC50 with HUVEC [1] was 5.94; in test [2], 6.87; in the test on HUVEC [3], 7.14.
For the compound `O=C(Nc1cccc2cccnc12)c1ccc(Cl)cc1`, the negative-log IC50 (pIC50) was 6.66 in the test on HUVEC [1], 6.90 in test [2] and 7.82 in the test on HUVEC [3].
In the case of `O=C(Nc1cccc2cccnc12)c1ccccc1Cl`, the negative-log IC50 (pIC50) in the test on HUVEC [1] is 5.94; in test [2], 7.63; in the test on HUVEC [3], 6.91.
In the same order, the values of `O=C(Nc1cccc2cccnc12)c1ccc(Cl)nc1` are 6.25, 7.07 and 6.85.
The matching figures for `O=C(Nc1cccc2cccnc12)c1cncc(Br)c1`: 6.46, 6.68 and 6.68.
The matching figures for `O=C(Nc1cnc2ccccc2c1)c1ccccc1`: 7.17, 6.97 and 7.10.
In the case of `O=C(Nc1cnc2ccccc2c1)c1cncc(Br)c1`, the figures for the pIC50 (with HUVEC [1]; in test [2]; in the test with HUVEC [3]) were 5.94, 7.05 and 7.23, respectively.
The matching figures for `O=C(Nc1cccc2cccnc12)c1ccc([N+](=O)[O-])cc1`: 6.35, 6.95 and 7.33.
The matching figures for `O=C(Nc1cccc2cccnc12)c1cccc([N+](=O)[O-])c1`: 6.68, 7.78 and 7.80.
In the same order, the values of `O=C(Nc1cccc2cccnc12)c1cc(Cl)ccc1O` are 6.96, 8.42 and 8.26.
For `Cc1ccc(C(=O)Nc2cccc3cccnc23)c(O)c1`, the negative-log IC50 (pIC50) in the test on HUVEC [1] was 7.35; in test [2], 8.02; with HUVEC [3] it was 7.70.
In the case of `Cc1cccc(C(=O)Nc2cccc3cccnc23)c1O`, the pIC50 with HUVEC [1] is 5.94; in test [2], 7.58; with HUVEC [3], 7.58.
Consider `O=C(Nc1cccc2cccnc12)c1cc(Br)cnc1O`, for which the figures for the negative-log IC50 (pIC50) (in the test on HUVEC [1]; in test [2]; with HUVEC [3]) were 6.25, 8.26 and 7.89, respectively.
The matching figures for `Cc1cnc(O)c(C(=O)Nc2cccc3cccnc23)c1`: 5.94, 7.87 and 7.87.
For the compound `Cc1cccc(C(=O)Nc2cnc3ccccc3c2)c1Br`, the pIC50 in the test on HUVEC [1] was 6.18; in test [2], 7.55; in the test with HUVEC [3] it was 7.94.
In the same order, the values of `Cc1cc(Cl)cc(C(=O)Nc2cnc3ccccc3c2)c1` are 6.25, 6.49 and 7.12.
For the compound `O=C(Nc1cnc2ccccc2c1)c1cc(Br)cc(Br)c1O`, the pIC50 in the test with HUVEC [1] was 6.62; in test [2] it was 7.49; in the test on HUVEC [3], 7.72.
Consider `O=C(Nc1cnc2ccccc2c1)c1cccc(Cl)c1O`, for which the results for the pIC50 (in the test with HUVEC [1]; in test [2]; with HUVEC [3]) were 6.47, 7.14 and 7.55, respectively.
In the same order, the values of `Cc1cc(Br)cc(C(=O)Nc2cnc3ccccc3c2)c1O` are 6.33, 7.91 and 7.72.
With `O=C(Nc1cnc2ccccc2c1)c1cc(Cl)cnc1Br`, the negative-log IC50 (pIC50) in the test on HUVEC [1] is 5.91; in test [2], 7.63; in the test with HUVEC [3], 7.23.
On to `Cc1cnc(Cl)c(C(=O)Nc2cnc3ccccc3c2)c1`, for which the values for the pIC50 (in the test with HUVEC [1]; in test [2]; with HUVEC [3]) were 6.05, 6.99 and 7.11, respectively.
In the same order, the values of `Cc1cc(Br)cc(C(=O)Nc2cnc3ccccc3c2)c1` are 6.14, 6.95 and 7.05.
The matching figures for `O=C(Nc1cnc2ccccc2c1)c1cc(Cl)c(O)nc1O`: 6.34, 7.49 and 7.84.
The matching figures for `Cc1cccc(C(=O)Nc2cnc3ccccc3c2)c1O`: 6.11, 7.59 and 7.45.
